One experiment relates to NCI-H460. Kind of experiment: Cytotoxicity against human H460 cells after 24 hrs by sulforhodamine B assay. The experiment is classed as functional, cell-based. The settings on record: NCI-H460, 24 h.
In a further experiment the target is Histone deacetylase 1 (Homo sapiens, UniProt Q13547). Kind of experiment: Inhibition of human HDAC1 by fluorimetry. The method, boiled down: (§1)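 Each purified single HDAC isoform incubated with fluorogenic substrate, a p53 fragment (residues […], Arg-His-Lys-Lys(Ac)) carrying an ε-acetylated lysine; deacetylation releases fluorophore, read by fluorimeter. Compounds tested as 10 doses, 1:3 serial dilution starting from 50 µM solution. IC50 from dose-response inhibition curves; trichostatin A as reference compound.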

A further experiment has as its target Histone deacetylase 2 (Homo sapiens, UniProt Q92769). Put plainly: Inhibition of human HDAC2 by fluorimetry. The method, boiled down:
as §1

In another experiment the target is Histone deacetylase 4 (Homo sapiens, UniProt P56524). Put plainly: Inhibition of human HDAC4 by fluorimetry. An outline of the steps:
as §1

The target in the next experiment is Histone deacetylase 5 (Homo sapiens, UniProt Q9UQL6). Kind of experiment: Inhibition of human HDAC5 by fluorimetry. An outline of the steps:
as §1

Experiment [1] addresses T1, Protein deacetylase HDAC6 (Homo sapiens, UniProt Q9UBN7).
T1 sequence (Q9UBN7 whole entry): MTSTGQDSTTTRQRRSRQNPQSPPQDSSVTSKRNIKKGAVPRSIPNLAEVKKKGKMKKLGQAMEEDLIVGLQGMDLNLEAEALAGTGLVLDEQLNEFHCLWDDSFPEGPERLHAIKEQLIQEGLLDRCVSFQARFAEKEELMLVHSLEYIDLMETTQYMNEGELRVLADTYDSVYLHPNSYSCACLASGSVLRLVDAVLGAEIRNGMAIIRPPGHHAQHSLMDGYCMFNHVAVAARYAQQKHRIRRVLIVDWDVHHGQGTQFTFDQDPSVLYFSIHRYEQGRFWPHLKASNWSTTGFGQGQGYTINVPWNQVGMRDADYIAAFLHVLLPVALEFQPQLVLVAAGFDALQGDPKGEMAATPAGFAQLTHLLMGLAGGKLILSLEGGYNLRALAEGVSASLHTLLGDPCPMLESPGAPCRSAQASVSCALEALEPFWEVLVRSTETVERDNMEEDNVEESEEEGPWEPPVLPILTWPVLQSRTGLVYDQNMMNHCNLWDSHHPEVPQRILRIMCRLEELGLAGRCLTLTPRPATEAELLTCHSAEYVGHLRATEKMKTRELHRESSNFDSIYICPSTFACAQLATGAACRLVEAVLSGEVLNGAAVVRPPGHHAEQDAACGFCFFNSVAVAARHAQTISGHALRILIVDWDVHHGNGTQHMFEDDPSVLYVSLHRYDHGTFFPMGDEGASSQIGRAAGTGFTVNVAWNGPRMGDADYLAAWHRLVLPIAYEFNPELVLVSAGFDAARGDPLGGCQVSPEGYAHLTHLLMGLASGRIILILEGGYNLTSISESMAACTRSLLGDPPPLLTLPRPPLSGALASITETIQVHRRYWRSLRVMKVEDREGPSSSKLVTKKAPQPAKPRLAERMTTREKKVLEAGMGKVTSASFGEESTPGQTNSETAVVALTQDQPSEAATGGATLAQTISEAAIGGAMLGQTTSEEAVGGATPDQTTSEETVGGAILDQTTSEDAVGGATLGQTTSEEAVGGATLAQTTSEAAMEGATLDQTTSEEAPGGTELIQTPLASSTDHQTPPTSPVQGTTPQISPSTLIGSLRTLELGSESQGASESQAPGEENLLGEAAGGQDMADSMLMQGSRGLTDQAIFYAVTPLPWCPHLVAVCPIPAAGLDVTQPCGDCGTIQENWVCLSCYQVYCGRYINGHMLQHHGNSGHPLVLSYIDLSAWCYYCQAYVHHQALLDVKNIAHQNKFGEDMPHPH
Put plainly: Inhibition of human HDAC6 by fluorimetry. An outline of the steps: as §1

The next experiment deals with T2, Histone deacetylase 7 (Homo sapiens, UniProt Q8WUI4).
T2 sequence (Q8WUI4 whole entry): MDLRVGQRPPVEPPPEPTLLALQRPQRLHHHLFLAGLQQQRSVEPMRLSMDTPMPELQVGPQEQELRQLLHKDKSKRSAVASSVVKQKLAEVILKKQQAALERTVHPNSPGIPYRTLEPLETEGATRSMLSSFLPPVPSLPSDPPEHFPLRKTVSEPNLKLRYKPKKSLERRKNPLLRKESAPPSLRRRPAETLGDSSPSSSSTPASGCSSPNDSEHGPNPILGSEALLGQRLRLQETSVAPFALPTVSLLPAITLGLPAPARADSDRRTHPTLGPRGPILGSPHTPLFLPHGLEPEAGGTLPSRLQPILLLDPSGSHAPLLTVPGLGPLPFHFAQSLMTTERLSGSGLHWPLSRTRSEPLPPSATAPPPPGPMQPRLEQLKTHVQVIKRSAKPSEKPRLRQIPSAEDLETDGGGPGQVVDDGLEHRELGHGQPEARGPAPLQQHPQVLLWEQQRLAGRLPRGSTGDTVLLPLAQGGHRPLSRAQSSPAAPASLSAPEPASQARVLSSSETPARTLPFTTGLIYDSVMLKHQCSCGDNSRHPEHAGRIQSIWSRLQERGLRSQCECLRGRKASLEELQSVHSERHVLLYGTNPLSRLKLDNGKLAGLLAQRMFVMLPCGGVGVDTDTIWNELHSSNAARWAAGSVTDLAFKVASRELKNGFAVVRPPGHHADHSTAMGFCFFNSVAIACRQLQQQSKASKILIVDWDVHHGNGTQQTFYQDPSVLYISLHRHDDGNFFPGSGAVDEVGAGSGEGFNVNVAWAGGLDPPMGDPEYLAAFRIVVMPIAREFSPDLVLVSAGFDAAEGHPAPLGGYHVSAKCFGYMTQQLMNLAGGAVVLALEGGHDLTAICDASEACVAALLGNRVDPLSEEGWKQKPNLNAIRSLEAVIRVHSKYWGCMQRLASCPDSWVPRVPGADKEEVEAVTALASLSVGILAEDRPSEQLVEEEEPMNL
Kind of experiment: Inhibition of human HDAC7 by fluorimetry.

The target in the next experiment is Histone deacetylase 9 (Homo sapiens, UniProt Q9UKV0). Put plainly: Inhibition of human HDAC9 by fluorimetry. The method, boiled down: as §1
The target of a further experiment is T3, Histone deacetylase 11 (Homo sapiens, UniProt Q96DB2).
T3 sequence (Q96DB2 whole entry): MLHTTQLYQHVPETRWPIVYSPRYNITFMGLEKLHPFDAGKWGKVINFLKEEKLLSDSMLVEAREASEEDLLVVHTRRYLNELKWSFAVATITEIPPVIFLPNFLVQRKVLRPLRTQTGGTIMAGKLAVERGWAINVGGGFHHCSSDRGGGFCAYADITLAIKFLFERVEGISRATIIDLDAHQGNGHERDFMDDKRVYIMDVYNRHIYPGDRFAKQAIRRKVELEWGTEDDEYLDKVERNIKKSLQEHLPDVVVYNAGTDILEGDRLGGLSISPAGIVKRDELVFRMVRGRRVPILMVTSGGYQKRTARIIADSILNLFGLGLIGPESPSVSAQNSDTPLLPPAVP
Put plainly: Inhibition of human HDAC11 by fluorimetry. An outline of the steps:
as §1

This is an account of results in ChEMBL document CHEMBL1153591, “Exploring bis-(indolyl)methane moiety as an alternative and innovative CAP group in the design of histone deacetylase (HDAC) inhibitors” (Bioorg Med Chem Lett, 2009).

Chain of Histone deacetylase 5 (Q9UQL6 whole entry): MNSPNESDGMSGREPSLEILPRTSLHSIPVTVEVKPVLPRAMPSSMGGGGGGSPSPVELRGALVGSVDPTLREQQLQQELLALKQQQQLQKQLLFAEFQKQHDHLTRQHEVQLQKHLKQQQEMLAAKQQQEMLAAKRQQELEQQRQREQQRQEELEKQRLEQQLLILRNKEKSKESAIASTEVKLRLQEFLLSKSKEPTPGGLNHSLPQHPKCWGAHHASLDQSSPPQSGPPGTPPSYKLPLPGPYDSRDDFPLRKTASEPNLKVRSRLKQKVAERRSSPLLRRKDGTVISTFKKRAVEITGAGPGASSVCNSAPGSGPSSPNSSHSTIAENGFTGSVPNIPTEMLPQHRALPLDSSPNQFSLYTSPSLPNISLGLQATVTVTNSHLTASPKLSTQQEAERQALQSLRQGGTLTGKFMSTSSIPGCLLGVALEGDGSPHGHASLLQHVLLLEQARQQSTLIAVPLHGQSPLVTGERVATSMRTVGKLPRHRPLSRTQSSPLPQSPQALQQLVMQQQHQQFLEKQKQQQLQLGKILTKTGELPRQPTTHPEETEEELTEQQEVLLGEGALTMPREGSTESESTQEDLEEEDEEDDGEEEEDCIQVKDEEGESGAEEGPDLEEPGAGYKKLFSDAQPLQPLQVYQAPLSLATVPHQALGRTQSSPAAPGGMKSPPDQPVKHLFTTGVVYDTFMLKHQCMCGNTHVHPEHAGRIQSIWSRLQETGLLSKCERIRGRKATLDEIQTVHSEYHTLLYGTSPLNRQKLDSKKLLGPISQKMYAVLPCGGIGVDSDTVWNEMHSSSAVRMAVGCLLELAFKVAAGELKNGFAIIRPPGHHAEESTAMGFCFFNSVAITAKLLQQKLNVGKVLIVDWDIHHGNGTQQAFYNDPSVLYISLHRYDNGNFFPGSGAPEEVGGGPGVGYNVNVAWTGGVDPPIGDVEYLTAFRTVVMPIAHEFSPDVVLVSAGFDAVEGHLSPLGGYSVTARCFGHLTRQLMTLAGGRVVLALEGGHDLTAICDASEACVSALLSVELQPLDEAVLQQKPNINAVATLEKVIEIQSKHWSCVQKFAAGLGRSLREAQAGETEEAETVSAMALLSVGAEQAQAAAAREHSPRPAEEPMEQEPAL
Chain of Histone deacetylase 2 (Q92769 whole entry): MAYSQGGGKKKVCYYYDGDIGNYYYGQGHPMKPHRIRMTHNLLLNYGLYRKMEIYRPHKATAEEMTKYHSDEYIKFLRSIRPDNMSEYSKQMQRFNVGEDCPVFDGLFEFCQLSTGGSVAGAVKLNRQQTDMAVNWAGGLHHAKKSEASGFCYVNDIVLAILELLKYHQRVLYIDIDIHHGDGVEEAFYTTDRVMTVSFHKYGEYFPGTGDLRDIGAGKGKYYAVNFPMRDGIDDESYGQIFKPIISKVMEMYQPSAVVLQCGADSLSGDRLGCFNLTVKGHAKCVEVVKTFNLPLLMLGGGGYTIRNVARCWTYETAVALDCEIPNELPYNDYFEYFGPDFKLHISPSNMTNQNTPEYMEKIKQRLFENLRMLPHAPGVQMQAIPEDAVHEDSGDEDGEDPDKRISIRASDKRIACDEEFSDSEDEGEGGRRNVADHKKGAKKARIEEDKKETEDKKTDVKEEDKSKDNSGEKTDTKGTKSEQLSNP
Chain of Histone deacetylase 4 (P56524 whole entry): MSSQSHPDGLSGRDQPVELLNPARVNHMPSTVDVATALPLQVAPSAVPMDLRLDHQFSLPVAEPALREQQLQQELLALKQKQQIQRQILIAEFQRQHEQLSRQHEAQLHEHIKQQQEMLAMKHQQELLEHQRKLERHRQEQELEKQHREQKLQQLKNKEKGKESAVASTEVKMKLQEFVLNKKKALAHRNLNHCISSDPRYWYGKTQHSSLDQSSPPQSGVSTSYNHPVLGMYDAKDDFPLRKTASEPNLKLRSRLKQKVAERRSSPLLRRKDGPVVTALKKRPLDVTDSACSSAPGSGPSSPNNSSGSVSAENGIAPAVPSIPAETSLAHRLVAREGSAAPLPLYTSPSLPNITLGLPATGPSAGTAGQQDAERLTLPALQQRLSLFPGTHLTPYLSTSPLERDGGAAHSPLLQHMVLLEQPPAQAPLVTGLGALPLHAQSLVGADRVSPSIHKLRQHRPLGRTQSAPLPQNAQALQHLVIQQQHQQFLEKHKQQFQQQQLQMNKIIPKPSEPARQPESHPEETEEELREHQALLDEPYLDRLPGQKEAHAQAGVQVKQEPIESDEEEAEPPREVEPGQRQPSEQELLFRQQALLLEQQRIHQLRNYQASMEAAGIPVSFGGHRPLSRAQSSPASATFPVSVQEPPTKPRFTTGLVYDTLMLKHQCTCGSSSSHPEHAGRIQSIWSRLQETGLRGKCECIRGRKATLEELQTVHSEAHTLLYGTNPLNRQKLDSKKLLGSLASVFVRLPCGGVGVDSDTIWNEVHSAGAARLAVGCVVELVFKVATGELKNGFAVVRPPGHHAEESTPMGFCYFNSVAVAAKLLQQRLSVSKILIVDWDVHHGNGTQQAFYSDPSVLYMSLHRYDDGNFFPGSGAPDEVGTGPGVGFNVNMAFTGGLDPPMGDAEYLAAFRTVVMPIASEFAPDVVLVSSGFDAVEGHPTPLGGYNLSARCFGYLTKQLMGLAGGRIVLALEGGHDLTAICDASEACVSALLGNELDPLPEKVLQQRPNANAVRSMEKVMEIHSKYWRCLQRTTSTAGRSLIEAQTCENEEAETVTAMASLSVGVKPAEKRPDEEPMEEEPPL
Chain of Histone deacetylase 1 (Q13547 whole entry, the tested form may be a part, canonical isoform): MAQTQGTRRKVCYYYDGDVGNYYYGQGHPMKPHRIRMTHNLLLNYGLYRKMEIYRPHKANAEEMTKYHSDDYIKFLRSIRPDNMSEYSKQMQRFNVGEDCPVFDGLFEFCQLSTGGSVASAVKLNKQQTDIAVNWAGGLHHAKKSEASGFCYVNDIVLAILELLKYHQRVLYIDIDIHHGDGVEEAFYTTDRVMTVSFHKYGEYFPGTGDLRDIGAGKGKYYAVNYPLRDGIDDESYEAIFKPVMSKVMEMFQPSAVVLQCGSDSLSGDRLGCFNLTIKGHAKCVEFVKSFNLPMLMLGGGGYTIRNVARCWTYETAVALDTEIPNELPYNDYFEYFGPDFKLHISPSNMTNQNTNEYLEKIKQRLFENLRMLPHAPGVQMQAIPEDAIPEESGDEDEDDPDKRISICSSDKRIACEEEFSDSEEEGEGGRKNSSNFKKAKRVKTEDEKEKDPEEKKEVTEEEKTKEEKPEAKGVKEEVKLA
Chain of Histone deacetylase 9 (Q9UKV0 whole entry): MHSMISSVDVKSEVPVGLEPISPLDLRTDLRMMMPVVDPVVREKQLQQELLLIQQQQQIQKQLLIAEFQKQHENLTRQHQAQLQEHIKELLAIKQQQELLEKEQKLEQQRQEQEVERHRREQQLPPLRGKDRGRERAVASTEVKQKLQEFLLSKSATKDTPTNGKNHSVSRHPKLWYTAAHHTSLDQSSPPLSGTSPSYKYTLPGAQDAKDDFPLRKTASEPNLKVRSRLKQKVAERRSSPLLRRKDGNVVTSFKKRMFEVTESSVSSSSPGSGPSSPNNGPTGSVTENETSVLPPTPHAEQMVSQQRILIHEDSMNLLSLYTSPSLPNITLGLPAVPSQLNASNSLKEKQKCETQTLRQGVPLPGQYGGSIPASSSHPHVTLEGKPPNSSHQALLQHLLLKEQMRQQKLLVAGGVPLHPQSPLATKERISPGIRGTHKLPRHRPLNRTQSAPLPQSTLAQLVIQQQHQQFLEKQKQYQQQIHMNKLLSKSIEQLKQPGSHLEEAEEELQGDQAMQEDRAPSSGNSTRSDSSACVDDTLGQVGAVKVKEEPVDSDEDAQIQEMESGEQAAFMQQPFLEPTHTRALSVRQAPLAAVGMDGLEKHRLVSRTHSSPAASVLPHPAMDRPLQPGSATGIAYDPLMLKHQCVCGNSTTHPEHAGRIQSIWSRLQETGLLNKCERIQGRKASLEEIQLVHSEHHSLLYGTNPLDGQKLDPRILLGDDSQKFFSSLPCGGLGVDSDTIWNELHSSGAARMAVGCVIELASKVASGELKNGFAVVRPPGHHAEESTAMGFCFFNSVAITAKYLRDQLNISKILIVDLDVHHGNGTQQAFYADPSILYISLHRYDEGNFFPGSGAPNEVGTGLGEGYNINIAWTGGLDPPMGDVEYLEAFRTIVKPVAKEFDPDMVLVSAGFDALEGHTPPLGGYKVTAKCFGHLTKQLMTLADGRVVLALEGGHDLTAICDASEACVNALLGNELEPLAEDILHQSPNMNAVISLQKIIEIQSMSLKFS

For orientation: IC50 means the midpoint of a concentration-inhibition curve. Read a low IC50 as inhibition by little substance. As to `O=C(/C=C/c1ccc(C(c2c[nH]c3ccccc23)c2c[nH]c3ccccc23)cc1)NO`, the IC50 in the experiment with NCI-H460 was 2.6 µM; against Histone deacetylase 1 it was 4.8 µM; on Histone deacetylase 2 it was 3.9 µM; on Histone deacetylase 4, 4.8 µM; on Histone deacetylase 5, 4.9 µM; in [1], 4.9 µM. Also, the results for the IC50 at Histone deacetylase 7, against Histone deacetylase 9 and against Histone deacetylase 11 were 4.2 µM, 3.3 µM and 0.41 µM, respectively.
